Assay results published in ChEMBL document CHEMBL1128250, “Structure-activity studies of 2,3,4,4a,5,9b-hexahydroindeno[1,2-c]pyridines as antispermatogenic agents for male contraception” (1995).

How the values were obtained:
Mus musculus [1] = assay: Effect on left testes body weight single oral dose of 10 mg/kg was given and the change after 1 h of dosing was observed.; assay type: functional, Testis
Procedure, shortened: (§1)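 Male CD-1 outbred Swiss albino mice, single oral gavage in acetate buffer pH 5 (10 mL/kg), 3, 10 or 30 mg/kg, plus vehicle control. Killed on day 1, 3 or 14 after dosing (times are days, not hours). Testes removed, right and left weighed separately, sectioned for histology and scored on a 0–6 spermatogenic index. Body weight change recorded. Mean ± SEM, n = 5; p < 0.05 versus control.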

Mus musculus [2] = assay: Effect on left testes body weight single oral dose of 10 mg/kg was given and the change after 14 hr of dosing was observed.; assay type: functional, Testis; procedure, shortened: as §1
Mus musculus [3] = assay: tested for its effect on spermatogenic index 3 days after single oral dose (1 mg/kg); assay type: functional
Procedure, shortened: (§2)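 Male CD-1 (ICR)BR outbred Swiss albino mice, 5/dose, single oral gavage dose (10 mL/kg) on day 0 in acetate buffer pH 5 or Tween-20-based vehicle; killed 72 h later. Testis cross-sections scored histologically on a 0–6 spermatogenic index (Sertoli only to >100 late spermatids/tubule). Reported as % reduction versus vehicle control; Dunnett's one-tailed t-test.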

Mus musculus [4] = assay: tested for its effect on spermatogenic index 3 days after single oral dose (3 mg/kg); assay type: functional; procedure, shortened: as §2
Mus musculus [5] = assay: tested for its effect on spermatogenic index 3 days after single sub cutaneous dose (10 mg/kg); assay type: functional
Procedure, shortened: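 CD-1 male mice, 5/dose, injected subcutaneously once (10 mL/kg) on day 0 in ethanol/Tween-20/water (3:7:90); vehicle and positive controls included. Killed by CO2 after 72 h; testes weighed and sectioned, with histology scored as a 0–6 spermatogenic index. Both read-outs given as % reduction from control; Dunnett's one-tailed t-test.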

Mus musculus [6] = assay: Effect on right testes weight single oral dose of 3 mg/kg was given and the change after 3 hr of dosing was observed.; assay type: functional, Testis; procedure, shortened: as §1
Mus musculus [7] = species: Mus musculus; assay: Tested for its effect on spermatogenic index 3 days after single sub cutaneous dose; assay type: functional
Procedure, shortened: (§3)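 CD-1 outbred Swiss albino male mice, 5 per dose, single subcutaneous injection on day 0 at 10 mL/kg in ethanol/Tween-20/water (3:7:90). Killed 72 h later. Testes weighed and scored for spermatogenic index (0–6). Results are % reduction versus vehicle control. Each assay included a 30 mg/kg positive control. Dunnett's one-tailed t-test, p < 0.05. Oral versus sc route compared by ANOVA.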

Mus musculus [8] = assay: Tested for its effect on testes weight 3 days after single oral dose (30 mg/kg); assay type: functional, Testis
Procedure, shortened: (§4)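 CD-1 outbred Swiss albino male mice, 5 per dose, single gavage on day 0 at 10 mL/kg. Vehicle was 0.15 M acetate buffer pH 5, ethanol/Tween-20/water (3:7:90), or 1% Tween-20 in water. CO2 euthanasia 72 h later. Testes weighed and histologically scored (spermatogenic index 0–6). Values are % reduction versus the assay's vehicle control. Positive control was 30 mg/kg of the parent compound. Significance by Dunnett's one-tailed t-test, p < 0.05.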

Mus musculus [9] = assay: Effect on right testes weight after 1 hr of dosing was observed.; assay type: functional, Testis; procedure, shortened: as §1
Mus musculus [10] = assay: Effect on change in body weight single oral dose of 3 mg/kg was given and the change after 14 hr of dosing was observed.; assay type: functional; procedure, shortened: as §1
Mus musculus [11] = assay: Effect on left testes weight single oral dose of 30 mg/kg was given and the change after 1 hr of dosing was observed.; assay type: functional, Testis; procedure, shortened: as §1
Mus musculus [12] = assay: Effect on left testes weight single oral dose of 30 mg/kg was given and the change after 3 hr of dosing was observed.; assay type: functional, Testis; procedure, shortened: as §1
Mus musculus [13] = assay: Effect on right testes body weight single oral dose of 10 mg/kg was given and the change after 14 h of dosing was observed.; assay type: functional, Testis; procedure, shortened: as §1
Mus musculus [14] = assay: Effect on right testes weight asingle oral dose of 3 mg/kg was given and the change after 14 hr of dosing was observed.; assay type: functional, Testis; procedure, shortened: as §1
Mus musculus [15] = assay: Effect on right testes weight single oral dose of 3 mg/kg was given and the change after 1 hr of dosing was observed. Data are given as mean +/- SEM (N=5), P<0.05, compared to control; assay type: functional, Testis; procedure, shortened: as §1
Mus musculus [16] = assay: Tested for its effect on mouse testes weight 3 days after single oral dose (90 mg/kg); assay type: functional, Testis; procedure, shortened: as §4
Mus musculus [17] = assay: Tested for its effect on mouse testes weight 3 days after single sub cutaneous (10 mg/kg); assay type: functional, Testis; procedure, shortened: as §3
Mus musculus [18] = assay: Tested for its effect on spermatogenic index 3 days after single oral dose (90 mg/kg),; assay type: functional; procedure, shortened: as §4
Mus musculus [19] = assay: Effect on spermatogenic index single oral dose of 3 mg/kg was given and the change after 14 hr of dosing was observed; assay type: functional; procedure, shortened: as §1
Mus musculus [20] = assay: tested for its effect on testes weight 3 days after single oral dose (30 mg/kg); assay type: functional, Testis
Procedure, shortened: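 Male CD-1 (ICR)BR outbred Swiss albino mice, 5/dose, given one oral gavage dose (10 mL/kg) on day 0 in 0.15 M acetate buffer pH 5, ethanol/Tween-20/water (3:7:90), or 1% Tween-20 in water; vehicle and positive-control groups in each assay. Killed by CO2 72 h later; testes weighed. Expressed as % reduction versus vehicle control; Dunnett's one-tailed t-test.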

CCN1CC[C@H]2[C@H](c3ccc(C)cc3)c3cc(C)ccc3[C@H]2C1.Cl
Testes weight (Mus musculus [1]): 88.5 mg | Testes weight (Mus musculus [2]): 101.6 mg | Reduction (Mus musculus [3]): 59% | Reduction (Mus musculus [4]): 31% | Reduction (Mus musculus [5]): 41% | Testes weight (Mus musculus [6]): 112.6 mg | Reduction (Mus musculus [7]): 0% | Reduction (Mus musculus [8]): 10% | Change in body weight (Mus musculus [9]): 3.22 g | Change in body weight (Mus musculus [10]): 3.62 g | Testes weight (Mus musculus [11]): 92.8 mg | Testes weight (Mus musculus [12]): 78.2 mg | Testes weight (Mus musculus [13]): 104.8 mg | Testes weight (Mus musculus [14]): 126.5 mg | Testes weight (Mus musculus [15]): 104.9 mg | Reduction (Mus musculus [16]): 10% | Reduction (Mus musculus [17]): -3% | Reduction (Mus musculus [18]): 5% | Spermatogenic index (Mus musculus [19]): 6 | Reduction (Mus musculus [20]): 43%
